Screening results deposited in PubChem by several laboratories.
Sampled rows, rich in hits. Any-hit rate of the full collection: about 3%.
PLC-gamma1 inh: inhibitors of human phospholipase C gamma1. 370,000 compounds, 0.84% hits. inhibition, % at 12.2 µM. AID 720700. purified PLC-gamma1, fluorogenic substrate, fluorescence. P19174; in the data active means inhibition above about 9.5%
Tn6 DDE FP: DD(E)-Tn6 binding inhibition, primary FP screen; 370,000 compounds, 0.21% hits; AID 720509; P02675; inhibition, % at 8.3 µM; Fibrin DD(E) TRITC-Tn6 fluorescence polarization displacement;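 active means inhibition above a per-campaign cutoff: mean of compounds within control limits plus 3 SD, cut at about 15% in these data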;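 further: 0% = median of all compound wells on the plate and 100% = blocking peptide control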
KLK7 zymogen act: activates the human kallikrein-7 zymogen | 370,000 compounds, 0.9% hits | activation, % at 7 µM | P49862 | purified proKLK7, EDANS-DABCYL substrate fluorescence; 100% is mature enzyme control, 0% vehicle;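 active means activation above the mean of all tested compounds plus 3 SD, computed per campaign excluding outliers beyond control limits, cut at about 13% in these data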
Target sequence (P49862 whole entry, looked up): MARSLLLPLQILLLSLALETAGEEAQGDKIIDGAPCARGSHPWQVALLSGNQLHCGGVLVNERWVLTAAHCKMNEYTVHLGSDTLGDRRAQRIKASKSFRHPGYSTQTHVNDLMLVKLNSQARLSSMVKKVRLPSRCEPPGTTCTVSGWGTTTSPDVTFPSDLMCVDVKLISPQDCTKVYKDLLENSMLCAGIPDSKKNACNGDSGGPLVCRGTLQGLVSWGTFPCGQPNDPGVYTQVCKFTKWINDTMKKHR
NRP1-CendR mod: alters CendR peptide binding to human NRP-1 | FAM-RPARPAR peptide binding to NRP-1, fluorescence polarization | inhibition, % at 25 µM | O14786 | 360,000 compounds, 0.85% hits | AID 602438;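 active means inhibition or corrected inhibition above about 18%, plus a signal ratio from 0.5 to 1.5, limit read from the data, passing the limit was not always enough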
PLC-beta3 inh: inhibitors of human phospholipase C beta3; 370,000 compounds, 0.18% hits; inhibition, % at 12.2 µM; Q01970; Purified PLC-beta3, fluorogenic substrate, fluorescence; in the data active means inhibition above about 11%;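 further: 0% = median of compound wells on plate and 100% = full blocker control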
DDE Tn7 FP inh: inhibitors of Tn7 peptide binding to human fibrin DD(E); inhibition, % at 8.3 µM; FP displacement of FITC-Tn7 peptide from fibrin DD(E); 0% = median of compound wells per plate; 370,000 compounds, 0.13% hits; P02675; AID 720508;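 active means inhibition above the mean of compounds falling within the control limits plus 3 SD of them, cut at about 14% in these data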;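 further: 0% = plate median of compound wells and 100% = 10 µM Aha-Tn7 peptide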
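system = human fibrin DD(E) protein | quantity = DD(E) 2 µM final | medium = Tris/NaCl/CaCl2 buffer, pH 7.8 | also added = labelled Tn7 tracer, 0.1 µM | compound dosing = single point at 8.3 µM | timing = compound with protein 10 min, then 3 h after probe, room temperature | signal = FP measurement | benchmarks = Aha-Tn7 high control | repeats = one replicate per compound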
Starred values were filed as active, the others as inactive; i = inactive; nt = no result shown.

SMILES | PLC-gamma1 inh | Tn6 DDE FP | KLK7 zymogen act | NRP1-CendR mod | PLC-beta3 inh | DDE Tn7 FP inh
CCC(=O)c1ccc(OCC(=O)NCCC2=CCCCC2)c(OC)c1 | 0 | 5 | 0 | 16 | -7 | -8
COC(=O)c1cc(NC(=O)NC2CCCCN(Cc3cccc(Cl)c3)C2=O)cc(C(=O)OC)c1 (stereo unspecified) | -1 | 2 | 1 | nt | -1 | 0
CN(C(=O)COC(=O)C1CCN(S(=O)(=O)c2ccc(Cl)cc2)CC1)C1CCS(=O)(=O)C1 (stereo unspecified) | 3 | -3 | 1 | 4 | 4 | -3
C[C@H]1CCC[C@]2(O[C@H](CCO)C[C@H](O)[C@H]2O)O1 | 4 | -5 | 0 | 29* | 3 | 2
O=C(c1cc(Cl)cc(Cl)c1)N1CC[C@H]2[C@H](CCCN2Cc2ccc(F)cc2)C1 | 0 | -4 | 0 | nt | 4 | 2
O=C(NC(=S)N1CCCC1)c1ccc(Cl)cc1 | 2 | 2 | 0 | 30* | -2 | 0
Cc1ccc(C(=O)N/N=c2\oc3ccccc3cc2C(N)=O)cc1 | -24 | -4 | -1 | 5 | -39 | 0
COC(=O)[C@H](Cc1ccccc1)NC(=O)c1ccc2ccccc2n1 | 1 | 10 | 0 | 6 | -1 | -2
C#CCOCCOCCOCCNc1nc(N2CCN(C(=O)Cn3cc(CCO)nn3)CC2)nc(N2CCN(C(=O)[C@H](C)n3cc(CCCN=C(N)N)nn3)CC2)n1 | 4 | -2 | 0 | 23* | 2 | -7
Cn1c(SCC(=O)c2ccc(F)cc2)ncc(C(=O)Nc2ccccc2)c1=O | 3 | 9 | -1 | 27* | 0 | 0
FC(F)(F)c1cc(C(F)(F)F)c2ccc(Oc3ccccc3)nc2n1 | -1 | 15 | 0 | 33* | -1 | -3
CC1(OC(=O)c2ccc(Cl)nc2)C(=O)C=C2C=C3CCCN3C=C2C1=O (stereo unspecified) | -7 | 11 | 0 | 51* | -10 | -3
CC(C)CN1C(=O)[C@@]2(CC(=O)N(C)C2c2ccccc2)c2cc(-n3cc(-c4ccccc4)nn3)ccc21 (stereo partly specified) | 1 | -4 | 0 | nt | 4 | -5
COC(=O)C[C@H]1c2cc(C(F)(F)F)ccc2S(=O)(=O)N1C1CCCC1 | 3 | 0 | 0 | 24* | 4 | -3
CCn1c(CCn2c3ccccc3c3ccccc32)n[nH]c1=S | 0 | 3 | 0 | 40* | 0 | -1
COC(=O)C[C@H]1c2cc(F)cc(F)c2S(=O)(=O)N1C1CCN(Cc2ccccc2)CC1 | -5 | 4 | 0 | 27* | -4 | -3
Cc1ccccc1OCC(=O)N(Cc1cccs1)C1CCS(=O)(=O)C1 (stereo unspecified) | 1 | -5 | 0 | -3 | 1 | 2
CC(C)CN1C(=O)[C@@]2(CC(=O)N(C)C2c2ccccc2)c2cc(-n3cc(CN(C)C)nn3)ccc21 (stereo partly specified) | -2 | -3 | 0 | nt | -5 | 1
CCOC(=O)c1c(-c2cccc([N+](=O)[O-])c2)csc1NC(=O)CCCOc1ccccc1OC | 1 | 3 | 0 | 33* | -2 | 8
CCN(CC)S(=O)(=O)c1cccc(C(=O)NC(Cc2c[nH]c3ccccc23)c2nnc3n2CCCCC3)c1 (stereo unspecified) | -1 | -16 | 1 | 26* | -3 | 2
Cc1ccc(S(=O)(=O)N(CCc2ccccc2)CC(=O)N2CCOCC2)cc1 | -3 | 6 | -1 | nt | -2 | 0
COc1ccc(C(=O)N[C@@H]2CC[C@@]34CCCN3C(=O)CCC[C@H]4[C@H]2C)cc1 | 2 | 1 | nt | nt | 2 | 4
COc1ccc(OC)c(S(=O)(=O)N(C)CC(=O)N2CCN(c3cccc(Cl)c3)CC2)c1 | -3 | -4 | 0 | 19* | -1 | 5
CCn1c(SCC(=O)Nc2ccc(C(C)C)cc2)nnc1-c1ccc(C(C)(C)C)cc1 | 2 | 6 | 0 | nt | 0 | 3
Cc1cccc(CN2CCN([C@H]3CS(=O)(=O)N[C@@H]3COCc3ccccc3)CC2)c1 | -6 | -6 | 0 | 26* | -12 | 1
SMILES | PLC-gamma1 inh | Tn6 DDE FP | KLK7 zymogen act | NRP1-CendR mod | PLC-beta3 inh | DDE Tn7 FP inh
O=C(c1ccncc1)N1CC[C@H]2[C@H](CCCN2Cc2cc(F)cc(F)c2)C1 | 0 | 5 | 0 | nt | -3 | 9
O=C(COc1ccc(Cl)cc1Cl)Nc1noc2ccccc12 | -1 | -2 | 0 | 22* | -2 | 8
CCOC(=O)C1(C(=O)OCC)Cc2c([nH]c3ccccc23)[C@]2(N1)C(=O)N(C)c1ccc(Br)cc12 | 10* | -2 | 1 | nt | -4 | -5
CCCn1c(N2CCN(C)CC2)nc2c1c(=O)[nH]c(=O)n2C | 3 | -1 | 0 | -4 | 4 | 5
O=C1c2c(O)cccc2C(C2OC(CO)[C@@H](O)[C@H](O)[C@H]2O)c2cc(CO)cc(O)c21 (stereo partly specified) | -5 | -1 | 1 | 37* | -11 | -1
COc1ccccc1NC(=O)COc1ccc(/C=N/n2cnnc2)cc1OC | 4 | -6 | 0 | -14 | 0 | -5
COC1=C[C@H](C(=O)NCc2ccccc2)[C@H](C)[C@@H](c2ccccc2)CC1=O | -2 | -4 | 0 | nt | -2 | 1
COc1cc([N+](=O)[O-])ccc1NC(=O)CCCOc1cccc(C)c1 | 2 | 6 | 0 | 20* | -2 | -2
COc1ccc(CN(C(=O)c2ccc(C)cc2)c2cccc(N)c2)cc1 | -2 | -1 | 0 | -73 | -1 | 0
CC(=O)OCC(=O)C1(O)CCC2C3CC(C)C4=CC(=O)C=CC4(C)C3=CCC21C (stereo unspecified) | 4 | 4 | 1 | 19* | 0 | 5
Cc1ccc(NC(=O)c2ncn(CCCNCCCc3ccccc3)n2)cc1C | 5 | 2 | 0 | 33* | 4 | -4
CC(C)[C@H](NC(=O)OC(C)(C)C)C(=O)N1CCC(Oc2cccnc2)CC1 | 2 | -7 | 1 | nt | 4 | 6
Clc1cccc(CNc2nc(-c3ccccn3)nnc2-c2ccccc2)c1 | 2 | -2 | nt | nt | 0 | 2
O=C(COc1ccccc1F)Nc1cc(S(=O)(=O)Nc2cccc(Cl)c2)ccc1O | -2 | 4 | 0 | 25* | -10 | 0
C=CC[C@@H](CC(=O)N[C@H](CO)Cc1ccccc1)C(=O)N[C@H](COC(=O)[C@H](CC=C)CC(=O)OC(C)(C)C)Cc1c[nH]c2ccccc12 | 10* | -1 | 0 | 14 | 4 | -7
CCc1nnc(N/N=C/c2c(C)[nH]c3ccccc23)n1N | 10* | -1 | 1 | -6 | 10 | -5
COc1ccccc1CN[C@@H]1CC[C@@]23CCCN2C(=O)CCC[C@H]3C1 | 0 | -4 | nt | nt | 1 | 3
CCS(=O)(=O)c1nc(S(=O)(=O)c2ccc(Cl)cc2)c(N2CCOCC2)s1 | 0 | -3 | 0 | 35* | -5 | 9
CCOc1cccc(CNc2ccc(O)cc2)c1OCc1ccc(Cl)cc1Cl | -58 | 28* | 0 | 14 | -64 | 0
N#C/C(=C\c1ccccc1)C(=O)OCC(=O)N1CCCC1 | -1 | 5 | 1 | 24* | -2 | 2
Cc1ccc(-c2cc(-c3nnc4sc(COc5ccccc5)nn34)[nH]n2)cc1 | 3 | -4 | 0 | nt | -4 | -3
